Among the data in ChEMBL document CHEMBL1138319, “Synthesis and pharmacological evaluation of fluorescent and photoactivatable analogues of antiplasmodial naphthylisoquinolines” (J Med Chem, 2007) are IC50 and Activity values, retold here.

Each structure is given as a SMILES string. The source made the active and inactive calls. No cut-off for these calls is given here.

For test [1], the system named is Plasmodium falciparum. Description: Antiplasmodial activity against Plasmodium falciparum in human red blood cells after 4 hrs. It counts as functional, organism-based.
For test [2], the system named is L6. Kind of test: Cytotoxicity against rat L6 cells. Format: cell-based. The procedure, abridged:
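L-6 rat skeletal myoblast cell line; cytotoxicity values reported in µM.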

For test [3], the target named is T1, Falcipain 2 (Plasmodium falciparum) (UniProt Q9N6S8).
T1 sequence (whole entry): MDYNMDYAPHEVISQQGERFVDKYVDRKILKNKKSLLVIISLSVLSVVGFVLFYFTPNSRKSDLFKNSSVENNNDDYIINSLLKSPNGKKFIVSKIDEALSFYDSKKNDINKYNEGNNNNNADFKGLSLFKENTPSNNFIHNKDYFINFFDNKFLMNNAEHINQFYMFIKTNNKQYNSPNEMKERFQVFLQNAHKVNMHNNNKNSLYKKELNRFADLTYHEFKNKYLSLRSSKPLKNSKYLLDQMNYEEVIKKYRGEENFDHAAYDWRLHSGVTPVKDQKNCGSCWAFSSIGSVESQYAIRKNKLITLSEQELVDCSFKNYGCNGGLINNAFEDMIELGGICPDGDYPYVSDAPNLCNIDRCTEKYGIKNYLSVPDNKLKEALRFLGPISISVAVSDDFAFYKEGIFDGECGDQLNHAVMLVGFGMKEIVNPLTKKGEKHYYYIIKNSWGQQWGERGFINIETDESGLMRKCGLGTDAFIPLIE
Description: Inhibition of Plasmodium falciparum recombinant cysteine protease falcipain-2.

In the case of `COc1cccc2c(-c3cc(CCCOC(=O)N([C@@H](Cc4ccc(OCc5ccc(C(=O)c6ccccc6)cc5)cc4)C(=O)O)S(=O)(=O)c4cccc5c(N(C)C)cccc45)c4c(c3O)[C@@H](C)N[C@H](C)C4)c(C)cc(OC)c12`, the IC50 is 960 nM in test [1] and 69500 nM in test [2].

On to `COC(=O)/C=C/c1cc(-c2c(C)cc(OC)c3c(OC)cccc23)c(OCc2ccccc2)c2c1C[C@@H](C)N(Cc1ccccc1)[C@@H]2C`, for which the results for the IC50 in test [1] and in test [2] were 190 nM and more than 140000 nM, respectively.

`COc1cc([C@@H]2c3cc4c(cc3[C@H](O)[C@H]3COC(=O)[C@H]23)OCO4)cc(OC)c1OC` [PODOFILOX]: 7 nM corresponded to half-maximal inhibition in test [2] (IC50).

Turning to `COc1cccc2c(-c3cc(CCCO)c4c(c3O)[C@@H](C)N[C@H](C)C4)c(C)cc(OC)c12`, the IC50 in test [1] was 2420 nM; in test [2], 99000 nM.

Consider `COc1cccc2c(-c3cc(CNCCCCCCNS(=O)(=O)c4cccc5c(N(C)C)cccc45)c4c(c3O)[C@@H](C)N[C@H](C)C4)c(C)cc(OC)c12`, for which the results for the IC50 in test [1] and in test [2] were 602 nM and 16500 nM, respectively.

As for `COc1cccc2c(-c3ccc4c(c3O)[C@@H](C)N[C@H](C)C4)c(C)cc(OC)c12` [DIONCOPHYLLINE A], the figures for the IC50 in test [1] and in test [2] were 381 nM and 29100 nM, respectively. Further, the result in test [3] was inactive.

Regarding `COc1cccc2c(-c3cc(CNCCCCCCNS(=O)(=O)c4cccc5c(N(C)C)cccc45)c4c(c3OCc3ccccc3)[C@@H](C)N(Cc3ccccc3)[C@H](C)C4)c(C)cc(OC)c12`, the results for the IC50 in test [1] and in test [2] were 45 nM and 2500 nM, respectively.
